Compounds with a hit are over-represented: about 4.3% of the library has one in this group of screens.
ALR inh – human ALR oxidase inhibition via reduced H2O2. P55789. purified ALR, DTT oxidation, H2O2 HRP-luminol luminescence. inhibition, % (test concentration not listed). 290,000 tested, 3.8% active. AID 485317;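 active = mean replicate inhibition above about 79%, with every replicate also reaching it, limit read from the data; inconclusive = only one of the two criteria met; inactive = mean below limit and not every replicate reaching it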
Target sequence (P55789 whole entry, looked up): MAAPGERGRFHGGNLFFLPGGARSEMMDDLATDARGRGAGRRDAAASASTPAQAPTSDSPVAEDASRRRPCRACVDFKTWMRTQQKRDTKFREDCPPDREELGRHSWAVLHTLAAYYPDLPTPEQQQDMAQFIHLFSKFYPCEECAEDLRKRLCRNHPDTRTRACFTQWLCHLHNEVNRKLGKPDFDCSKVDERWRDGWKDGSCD
SUMO HTRF inh – SUMOylation inhibition; HTRF SUMOylation assay, SAE1/SAE2 + UBC9, in vitro; P63279; inhibition, % at 35 µM; 290,000 tested, 0.36% active; in the data active = inhibition above about 50%, passing the limit was not always enough; inconclusive = no clear call, values can overlap the other calls
PREPL inh – inhibitors of human prolyl oligopeptidase-like enzyme PREPL. AID 2751. 320,000 tested, 0.68% active. recombinant PREPL, fluorescence polarization activity-based probe. Q4J6C6. inhibition, % at 5.96 µM; in the data active = inhibition above about 43%
UBC13 polyUb – blocks human UBC13 polyubiquitin chain formation; P61088; inhibition, % at 20 µM; 330,000 tested, 0.47% active; TR-FRET; in the data active = inhibition above about 45%, passing the limit was not always enough; inconclusive = no clear call, values can overlap the other calls
Rin1 Abl inh – human Rin1-Abl interaction inhibition; AID 588664; 360,000 tested, 0.4% active; inhibition, % at 7.35 µM; P00519+Q13671; TR-FRET Rin1/Abl binding, biochemical; in the data active = inhibition above about 5%, passing the limit was not always enough
RBBP9 inh – inhibitors of human serine hydrolase RBBP9 | O75884 | recombinant RBBP9, FP-Rh probe fluorescence polarization | inhibition, % at 7.94 µM | 220,000 tested, 0.2% active | AID 1515;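 active = inhibition above the campaign mean of all tested compounds plus 3 SD, cut at about 14% in these data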
Target sequence (O75884 whole entry, looked up): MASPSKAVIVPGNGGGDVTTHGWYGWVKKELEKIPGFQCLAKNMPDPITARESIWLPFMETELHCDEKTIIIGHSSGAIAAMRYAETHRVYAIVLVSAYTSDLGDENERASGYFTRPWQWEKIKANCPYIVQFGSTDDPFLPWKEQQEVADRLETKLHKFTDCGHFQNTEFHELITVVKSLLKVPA
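Controls: DMSO-treated enzyme wells and wells lacking RBBP9 | Material: RBBP9 protein | Technique: Fluorescence polarization | Replication: Single well per compound, no replicates | Buffer or medium: Tris-NaCl-Pluronic buffer, pH 8.0 | Timing: 30 min compound preincubation, 45 min probe labeling, 25 °C | Read-out basis: Percent inhibition from mP, scaled between DMSO and no-protein wells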
Each line names hits and unclear results; the compound was inactive in the other large screens.

Cc1ccccc1CCN(C(=O)c1csnn1)C(C(=O)NC1CCCC1)c1ccco1 (stereo unspecified)	none (no result: RBBP9 inh)
CC(=O)Nc1cccc(NC(=O)CSc2nnnn2Cc2ccccc2)c1	ALR inh 98.6
Cc1oc(-c2ccccc2F)nc1CS(=O)(=O)CC(=O)N1CCCCCC1	none
O=C(NNc1c2ccccc2nc2ccccc12)c1ccc(O)cc1O	ALR inh 98
COc1ccc(S(=O)(=O)Cc2ccc(C(=O)N3CCN(C4CCCCC4)CC3)o2)cc1	ALR inh 92
CCOc1ccc(Cc2nnc(SCC(=O)Nc3ccc(OC)cc3)n(N)c2=O)cc1	none (no result: ALR inh, SUMO HTRF inh, RBBP9 inh)
COCC1OC(OC(C)C(O)c2cnc3nc(N)[nH]c(=O)c3n2)C(O)C(OC)C1O (stereo unspecified)	none (no result: ALR inh, SUMO HTRF inh, PREPL inh, UBC13 polyUb, RBBP9 inh)
Cc1ccccc1N/N=C1\CCCNC1=O	none
COCCn1c(SCC(=O)c2ccccc2)nc2ccccc2c1=O	ALR inh 97
CSc1nc(O)c(C(c2ccc(C)cc2)c2c(O)nc(SC)[nH]c2=O)c(=O)[nH]1	ALR inh 89 (no result: RBBP9 inh)
CCn1c(=O)n(CC)c2cc(N3CCCC3)c(NC(=O)c3ccccc3)cc21	ALR inh 97 (no result: RBBP9 inh)
Cc1ccc(C(C[N+](=O)[O-])c2c(-c3ccccc3O)[nH][nH]c2=O)cc1 (stereo unspecified)	ALR inh 86.0
Cn1c(-c2ccccc2)cnc1NCc1cccc([N+](=O)[O-])c1	none (no result: RBBP9 inh)
O=C(/C=C/c1ccc(O)c(O)c1)OCCc1ccccc1	ALR inh 98 (no result: SUMO HTRF inh, RBBP9 inh)
COc1ccc(CNc2ncc(-c3ccc(F)cc3)n2C)cc1OC	none (no result: RBBP9 inh)
CC(=O)C(Cc1ccccc1)NC(=O)COC(=O)c1cc(S(=O)(=O)N2CCOCC2)ccc1F (stereo unspecified)	none (no result: ALR inh, SUMO HTRF inh, PREPL inh, UBC13 polyUb, RBBP9 inh)
CCOc1ccc(NC(=S)N(CC)Cc2ccccc2)cc1	none (no result: Rin1 Abl inh)
O=C(/C=C/c1cc[n+](CC(=O)c2ccc3cccc4c3c2CC4)cc1)c1ccc2cccc3c2c1CC3	UBC13 polyUb 51 (no result: ALR inh)
CCN(CC)c1ccc(/C=C/c2ccc3ccc(OC)cc3[n+]2CC)cc1	ALR inh 99.1 (no result: RBBP9 inh)
Cc1ccc(-c2[nH]ncc2/C=N/n2c(COc3ccccc3)nc3ccccc3c2=O)cc1	none (no result: ALR inh)
Cn1c(-c2ccc(F)cc2)cnc1NCc1cc2c(cc1[N+](=O)[O-])OCO2	ALR inh 93
C=CCN(c1ccccc1)S(=O)(=O)c1ccc2c(c1)N(C(C)=O)CCO2	none (no result: RBBP9 inh)
COc1ccc(N2C(=O)CSC2c2ccncc2)cc1 (stereo unspecified)	ALR inh 99
Cc1ccc(C2CC(c3ccco3)n3nc(N)nc3N2)cc1 (stereo unspecified)	none
CC1CCc2sc(C(=O)N/N=C/c3ccc([N+](=O)[O-])cc3)cc2C1 (stereo unspecified)	none
O=C(CNc1ccccc1)NNC1=NCCC1	none
CC(=O)Nc1c(O)nc(SCC(=O)Nc2cccc(C)c2)[nH]c1=O	ALR inh 98
CCN1CC(c2ccccc2)C(c2ccc(Cl)cc2)=N1 (stereo unspecified)	ALR inh 95
CCNc1ccc(S(=O)(=O)N(C)C)cc1NCC(=O)Nc1ccc(Br)cc1F	none (no result: ALR inh)
CC(Oc1ccccc1)C(=O)Nc1ccccc1O (stereo unspecified)	ALR inh 90
C#CCOCCOCCOCCNc1nc(N2CCN(C(=O)[C@H](Cc3cc4ccccc4[nH]3)n3cc([C@@H](N)C(C)CC)nn3)CC2)nc(N2CCN(C(=O)[C@H](Cc3cc4ccccc4[nH]3)n3cc([C@@H](N)CC(C)C)nn3)CC2)n1 (stereo partly specified)	PREPL inh 69, UBC13 polyUb 61 (no result: Rin1 Abl inh)
C#CCOCCOCCOCCNc1nc(N2CCN(C(=O)Cn3cc(CCCCN)nn3)CC2)nc(N2CCN(C(=O)[C@H]([C@@H](C)CC)n3cc(CCCCN)nn3)CC2)n1	none (no result: ALR inh, SUMO HTRF inh, RBBP9 inh)
N#C/C(=C\c1c(N2CCCCC2)nc2ccccn2c1=O)S(=O)(=O)c1ccccc1	none
O=C1CCC(=O)N1c1ccc(CSc2nc3ccccc3[nH]2)cc1	ALR inh 99
COc1ccc(-c2nc3ccncc3[nH]2)cc1OC	SUMO HTRF inh 65 (no result: ALR inh)
CCOc1ccc(C(C)=O)cc1CN1c2ccc(S(N)(=O)=O)cc2CC1C (stereo unspecified)	ALR inh 78.9 (no result: RBBP9 inh)
C=CCNC(=O)/C(C#N)=C\c1cc(Cl)c(O)c(OCC)c1	none (no result: UBC13 polyUb)
O=C(N/N=C/c1sc(=O)n(-c2ccccc2)c1Cl)c1ccncc1	ALR inh 97.8
CCOC(=O)Cc1nn2c(=O)cc(C)nc2s1	ALR inh 93
O=C(CCS(=O)(=O)c1ccc(Br)s1)NC1CCCC1	none
CCCc1ccc(-c2c(C)sc(N)c2C#N)cc1	ALR inh 92
O=C(NNc1c2ccccc2nc2ccccc12)c1ccc(O)cc1	ALR inh 99
O=[N+]([O-])c1ccccc1S(=O)(=O)N1CCSCC1	none (no result: ALR inh, SUMO HTRF inh, RBBP9 inh)
CCN(CCC(=O)Nc1cc([N+](=O)[O-])ccc1OC)Cc1ccccc1	SUMO HTRF inh 69
O=c1c2c(C(F)(F)F)cc(C(F)(F)F)nc2[nH]n1-c1ccccc1	none

High-throughput results as filed in PubChem BioAssay.
